system: Staphylococcus epidermidis; test: Antimicrobial activity against extended spectrum beta-lactamases-producing methicillin-sensitive Staphylococcus epidermidis 10-15 after 18-24 hrs by two-fold serial dilution method; assay type: functional
Outline: (§1)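 Agar-medium twofold serial dilution against Gram-positive and Gram-negative strains; MIC taken as the lowest compound concentration giving complete inhibition of bacterial growth after incubation at 35 °C for 18-24 h.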

SMILES	MIC [µg/mL]
CS(=O)(=O)O.NCC1CN(c2nc3c(cc2F)c(=O)c(C(=O)O)cn3C2CC2)C/C1=N\OCc1ccc2c(c1)OCCO2 (racemic)	0.5

system: Klebsiella pneumoniae; test: Antimicrobial activity against extended spectrum beta-lactamases-producing Klebsiella pneumoniae 10-1 after 18-24 hrs by two-fold serial dilution method; assay type: functional; outline: as §1

SMILES	MIC [µg/mL]
CS(=O)(=O)O.NCC1CN(c2nc3c(cc2F)c(=O)c(C(=O)O)cn3C2CC2)C/C1=N\OCc1ccc2c(c1)OCCO2 (racemic)	> 128

system: Pseudomonas aeruginosa; test: Antimicrobial activity against extended spectrum beta-lactamases-producing Pseudomonas aeruginosa 10-15 after 18-24 hrs by two-fold serial dilution method; assay type: functional; outline: as §1

SMILES	MIC [µg/mL]
CS(=O)(=O)O.NCC1CN(c2nc3c(cc2F)c(=O)c(C(=O)O)cn3C2CC2)C/C1=N\OCc1ccc2c(c1)OCCO2 (racemic)	2

system: Enterococcus faecalis; test: Antimicrobial activity against Enterococcus faecalis 10-7 after 18-24 hrs by two-fold serial dilution method; assay type: functional; outline: as §1

SMILES	MIC [µg/mL]
CS(=O)(=O)O.NCC1CN(c2nc3c(cc2F)c(=O)c(C(=O)O)cn3C2CC2)C/C1=N\OCc1ccc2c(c1)OCCO2 (racemic)	1

system: Streptococcus pneumoniae; test: Antimicrobial activity against extended spectrum beta-lactamases-producing Streptococcus pneumoniae 10-4 after 18-24 hrs by two-fold serial dilution method; assay type: functional; outline: as §1

SMILES	MIC [µg/mL]
CS(=O)(=O)O.NCC1CN(c2nc3c(cc2F)c(=O)c(C(=O)O)cn3C2CC2)C/C1=N\OCc1ccc2c(c1)OCCO2 (racemic)	2

system: Staphylococcus aureus; test: Antimicrobial activity against extended spectrum beta-lactamases-producing methicillin-sensitive Staphylococcus aureus 10-14 after 18-24 hrs by two-fold serial dilution method; assay type: functional; outline: as §1

SMILES	MIC [µg/mL]
CS(=O)(=O)O.NCC1CN(c2nc3c(cc2F)c(=O)c(C(=O)O)cn3C2CC2)C/C1=N\OCc1ccc2c(c1)OCCO2 (racemic)	0.06

system: Klebsiella pneumoniae; test: Antimicrobial activity against Klebsiella pneumoniae 10-2 after 18-24 hrs by two-fold serial dilution method; assay type: functional; outline: as §1

SMILES	MIC [µg/mL]
CS(=O)(=O)O.NCC1CN(c2nc3c(cc2F)c(=O)c(C(=O)O)cn3C2CC2)C/C1=N\OCc1ccc2c(c1)OCCO2 (racemic)	16

system: Staphylococcus epidermidis; test: Antimicrobial activity against extended spectrum beta-lactamases-producing methicillin-resistant Staphylococcus epidermidis 10-10 after 18-24 hrs by two-fold serial dilution method; assay type: functional
Outline: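 Agar twofold serial dilution MIC against clinical isolates. MIC was taken as the lowest concentration giving complete inhibition of bacterial growth after incubation at 35 °C for 18-24 h.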

SMILES	MIC [µg/mL]
CS(=O)(=O)O.NCC1CN(c2nc3c(cc2F)c(=O)c(C(=O)O)cn3C2CC2)C/C1=N\OCc1ccc2c(c1)OCCO2 (racemic)	0.5

system: Staphylococcus epidermidis; test: Antimicrobial activity against extended spectrum beta-lactamases-producing methicillin-sensitive Staphylococcus epidermidis 10-11 after 18-24 hrs by two-fold serial dilution method; assay type: functional; outline: as §1

SMILES	MIC [µg/mL]
CS(=O)(=O)O.NCC1CN(c2nc3c(cc2F)c(=O)c(C(=O)O)cn3C2CC2)C/C1=N\OCc1ccc2c(c1)OCCO2 (racemic)	0.5

system: Enterococcus faecalis; test: Antimicrobial activity against Enterococcus faecalis 10-5 after 18-24 hrs by two-fold serial dilution method; assay type: functional; outline: as §1

SMILES	MIC [µg/mL]
CS(=O)(=O)O.NCC1CN(c2nc3c(cc2F)c(=O)c(C(=O)O)cn3C2CC2)C/C1=N\OCc1ccc2c(c1)OCCO2 (racemic)	0.5

system: Klebsiella pneumoniae; test: Antimicrobial activity against extended spectrum beta-lactamases-producing Klebsiella pneumoniae 10-3 after 18-24 hrs by two-fold serial dilution method; assay type: functional; outline: as §1

SMILES	MIC [µg/mL]
CS(=O)(=O)O.NCC1CN(c2nc3c(cc2F)c(=O)c(C(=O)O)cn3C2CC2)C/C1=N\OCc1ccc2c(c1)OCCO2 (racemic)	4

system: Escherichia coli; test: Antimicrobial activity against extended spectrum beta-lactamases-producing Escherichia coli 10-2 after 18-24 hrs by two-fold serial dilution method; assay type: functional; outline: as §1

SMILES	MIC [µg/mL]
CS(=O)(=O)O.NCC1CN(c2nc3c(cc2F)c(=O)c(C(=O)O)cn3C2CC2)C/C1=N\OCc1ccc2c(c1)OCCO2 (racemic)	> 128

system: Pseudomonas aeruginosa; test: Antimicrobial activity against extended spectrum beta-lactamases-producing Pseudomonas aeruginosa 10-18 after 18-24 hrs by two-fold serial dilution method; assay type: functional; outline: as §1

SMILES	MIC [µg/mL]
CS(=O)(=O)O.NCC1CN(c2nc3c(cc2F)c(=O)c(C(=O)O)cn3C2CC2)C/C1=N\OCc1ccc2c(c1)OCCO2 (racemic)	4

system: Escherichia coli; test: Antimicrobial activity against Escherichia coli 10-2 after 18-24 hrs by two-fold serial dilution method; assay type: functional; outline: as §1

SMILES	MIC [µg/mL]
CS(=O)(=O)O.NCC1CN(c2nc3c(cc2F)c(=O)c(C(=O)O)cn3C2CC2)C/C1=N\OCc1ccc2c(c1)OCCO2 (racemic)	4

system: Staphylococcus aureus; test: Antimicrobial activity against Staphylococcus aureus ATCC […] after 18-24 hrs by two-fold serial dilution method; assay type: functional; outline: as §1

SMILES	MIC [µg/mL]
CS(=O)(=O)O.NCC1CN(c2nc3c(cc2F)c(=O)c(C(=O)O)cn3C2CC2)C/C1=N\OCc1ccc2c(c1)OCCO2 (racemic)	0.06

system: Enterococcus faecium; test: Antimicrobial activity against Enterococcus faecium 10-5 after 18-24 hrs by two-fold serial dilution method; assay type: functional; outline: as §1

SMILES	MIC [µg/mL]
CS(=O)(=O)O.NCC1CN(c2nc3c(cc2F)c(=O)c(C(=O)O)cn3C2CC2)C/C1=N\OCc1ccc2c(c1)OCCO2 (racemic)	8

system: Escherichia coli; test: Antimicrobial activity against extended spectrum beta-lactamases-producing Escherichia coli 10-4 after 18-24 hrs by two-fold serial dilution method; assay type: functional; outline: as §1

SMILES	MIC [µg/mL]
CS(=O)(=O)O.NCC1CN(c2nc3c(cc2F)c(=O)c(C(=O)O)cn3C2CC2)C/C1=N\OCc1ccc2c(c1)OCCO2 (racemic)	2

system: Klebsiella pneumoniae; test: Antimicrobial activity against Klebsiella pneumoniae 10-3 after 18-24 hrs by two-fold serial dilution method; assay type: functional; outline: as §1

SMILES	MIC [µg/mL]
CS(=O)(=O)O.NCC1CN(c2nc3c(cc2F)c(=O)c(C(=O)O)cn3C2CC2)C/C1=N\OCc1ccc2c(c1)OCCO2 (racemic)	32

Source: ChEMBL document CHEMBL2062435, “Synthesis and in vitro antibacterial activity of gemifloxacin derivatives containing a substituted benzyloxime moiety” (2012)
